ChEMBL document CHEMBL1914307, “Small molecular CD4 mimics as HIV entry inhibitors” (Bioorg Med Chem, 2011)
pIC50: −log10 of the molar value.

Columns and labels:
[1] = system: Human immunodeficiency virus 1; test: Antiviral activity against R5 tropic HIV1 YTA infected in human TZM-bl cells assessed as beta-galactosidase activity preincubated for 15 mins before infection measured after 2 days by single-round assay using luminometry; assay type: functional, organism-based; conditions: Human immunodeficiency virus 1, YTA
How it was run: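 Single-round infection of TZM-bl cells with R5 YTA virus; beta-galactosidase read as relative light units; IC50 = concentration giving 50% reduction vs virus control wells; mean of at least three independent experiments.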

PM1 = test: Induction of gp120 conformational change in R5 tropic Human immunodeficiency virus 1 subtype B isolate JR-FL infected in human PM1 cells assessed as binding of anti-HIV1 mAb 4C11 measuring mean fluorescence intensity at 100 uM preincubated for 15 mins by FACS analysis using antibody staining (reference value: 14.94 fluorescence intensity); assay type: cell-based
How it was run: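 Env-expressing PM1 cells were pretreated with the CD4 mimic, then stained with the CD4-induced anti-envelope mAb 4C11 at 4 °C for 15 min. Cells were washed in PBS and detected with FITC-conjugated goat anti-human IgG. The read-out was flow cytometry on gated PM1 cells, giving the mean fluorescence intensity of 4C11. Anti-human CD19 served as the control antibody. Data are representative of at least two independent experiments.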

[2] = Selectivity index, ratio of CC50 for mock-infected human PM1 cells expressing CCR5 to IC50 for R5 tropic HIV1 YTA infected in human TZM-bl cells; assay type: functional
How it was run: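 SI calculated as CC50 (WST-8 viability, mock-infected PM1/CCR5 cells) divided by IC50 (beta-galactosidase reduction after single-round YTA infection of TZM-bl cells).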

[3] = Cytotoxicity against mock-infected human PM1 cells expressing CCR5 by WST-8 assay; assay type: cell-based
How it was run: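 Viability of mock-infected PM1/CCR5 cells determined by WST-8; CC50 = concentration reducing viability by half; mean of at least three independent experiments.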

[4] = system: Human immunodeficiency virus 1; test: Antiviral activity against HIV1 infected in human PM1 cells expressing CCR5 assessed as inhibition of virus-induced cytopathogenicity by multi-round assay; assay type: functional, organism-based; conditions: Human immunodeficiency virus 1, PM1
How it was run: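 HIV-1-induced cytopathogenicity measured in PM1/CCR5 cells over multiple rounds of infection; IC50 from inhibition of cytopathic effect; mean of at least three independent experiments.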

[5] = Ratio of compound CC50 to NBD-556 CC50 for mock-infected human PM1 cells expressing CCR5 by WST-8 assay; assay type: ADME, cell-based

Structure (SMILES) | pIC50 [1] | Flu intensity (PM1) | Ratio CC50/IC50 [2] | CC50 [3] [µM] | pIC50 [4] | selectivity ratio [5]
O=C(Nc1ccc(Cl)cc1)C(=O)NC1CCN(C(=O)c2ccccc2)CC1 | 5.29 | 17.8 |  |  |  | 
O=C(Nc1ccc(Cl)cc1)C(=O)NC1CCN(C(=O)Nc2ccccc2)CC1 | 4.96 |  | 0.56 | 6.2 |  | 
N=C(N)N1CCC(NC(=O)C(=O)Nc2ccc(Cl)cc2)CC1.O=C(O)C(F)(F)F | 5.21 | 20.9 | 12 | 72 |  | 
O=C(Nc1ccc(Cl)cc1)C(=O)NC1CCNCC1 | 5.15 | 20.5 | 7.3 | 51 |  | 
NC(=O)N1CCC(NC(=O)C(=O)Nc2ccc(Cl)cc2)CC1 | 5.08 | 16 | 37 | 310 |  | 
O=C(Nc1ccc(F)cc1)C(=O)Nc1ccc(Cl)cc1 | 5.51 | 15.2 | >160 | > 500 |  | 
Cc1ccc(NC(=O)C(=O)NC2CC(C)(C)NC(C)(C)C2)cc1 | 5.08 |  | 31 | 260 |  | 
O=C(NCCc1ccccn1)C(=O)Nc1ccc(Cl)cc1 | 4.70 | 15.4 | 24 | 480 |  | 
O=C(Nc1ccc(Cl)cc1)C(=O)Nc1ccc(Cl)cc1 | < 4.00 |  |  | > 500 |  | 
NC(=S)N1CCC(NC(=O)C(=O)Nc2ccc(Cl)cc2)CC1 | 5.26 | 20.2 | 7.6 | 42 |  | 
O=C(Nc1ccc(Cl)cc1)C(=O)Nc1ccc(Br)cc1 | < 4.00 |  |  | > 500 |  | 
CC1(C)CC(NC(=O)C(=O)Nc2ccc(Cl)cc2)CC(C)(C)N1 | 6.21 | 23.1 | 57 | 35 | 6.05 | 
O=C(Nc1ccc(Cl)cc1)C(=O)NC1CC2(CCCCC2)NC2(CCCCC2)C1 (configuration not stated) | 6.17 | 22.2 | 176 | 120 | 6.25 | 4
